According to ChEMBL document CHEMBL1926607 (J Med Chem, 2011):
Activity calls are given as the source filed them. The calls are words filed in the database; no cut-off is given here.

Columns and labels:
[1] = target: 5-hydroxytryptamine receptor 2A (Rattus norvegicus, UniProt P14842); assay: Displacement of [3H]ketanserin from 5HT2A receptor in Sprague-Dawley albinus rat frontal cortex membranes after 15 mins; assay type: cell membranes, Membrane
Procedure, shortened: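 Rat frontal cortex membranes (male Sprague–Dawley, 180–200 g). Nonspecific binding was set with 1 μM cinanserin.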

[2] = target: T1, 5-hydroxytryptamine receptor 1A (Rattus norvegicus, UniProt P19327); assay: Displacement of [3H]-8-OH-DPAT from 5-HT1A receptor in Sprague-Dawley albinus rat cerebral cortex membranes after 15 mins; assay type: cell membranes, Membrane
T1 sequence (P19327 whole entry): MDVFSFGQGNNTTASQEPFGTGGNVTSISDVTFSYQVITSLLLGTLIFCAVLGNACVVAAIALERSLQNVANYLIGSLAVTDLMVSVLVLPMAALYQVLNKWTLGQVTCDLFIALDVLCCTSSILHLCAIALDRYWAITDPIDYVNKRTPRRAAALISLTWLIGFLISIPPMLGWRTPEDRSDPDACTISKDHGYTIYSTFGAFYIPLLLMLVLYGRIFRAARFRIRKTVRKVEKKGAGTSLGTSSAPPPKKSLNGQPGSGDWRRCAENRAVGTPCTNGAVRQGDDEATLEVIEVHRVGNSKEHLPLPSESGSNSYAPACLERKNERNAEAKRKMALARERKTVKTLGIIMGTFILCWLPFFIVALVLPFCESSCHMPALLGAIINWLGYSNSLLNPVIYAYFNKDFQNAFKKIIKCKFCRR

[3] = target: T2, 5-hydroxytryptamine receptor 1A (Homo sapiens) (UniProt P08908); assay: Agonist activity at human 5HT1A receptor expressed in human HeLa cells assessed as inhibition of forskolin-stimulated cAMP production pretreated 20 mins before forskolin challenge measured after 2 hrs by RIA relative to control; assay type: functional, cell-based
T2 sequence (whole entry): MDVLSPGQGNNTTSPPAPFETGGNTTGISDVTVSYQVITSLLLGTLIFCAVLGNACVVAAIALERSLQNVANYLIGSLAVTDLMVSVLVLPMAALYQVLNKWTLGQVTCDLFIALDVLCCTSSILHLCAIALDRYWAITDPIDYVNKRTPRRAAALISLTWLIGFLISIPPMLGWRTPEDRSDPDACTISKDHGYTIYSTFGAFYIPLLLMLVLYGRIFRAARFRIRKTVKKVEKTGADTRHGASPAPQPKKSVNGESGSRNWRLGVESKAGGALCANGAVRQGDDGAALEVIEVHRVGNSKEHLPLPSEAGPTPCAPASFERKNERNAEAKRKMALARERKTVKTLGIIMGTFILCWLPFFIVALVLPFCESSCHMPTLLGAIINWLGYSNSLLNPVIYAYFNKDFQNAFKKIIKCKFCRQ

[4] = target: T3, 5-hydroxytryptamine receptor 1A (Homo sapiens, UniProt P08908); assay: Agonist activity at human 5HT1A receptor expressed in human HeLa cells assessed as inhibition of forskolin-stimulated cAMP production […] measured after 2 hrs by RIA; assay type: functional, cell-based
T3 sequence (P08908 whole entry): T2 sequence (whole entry)
Procedure, shortened: (§1)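 HeLa cells stably expressing the h5-HT1AR, grown in DMEM with 2 mM glutamine, 1 mM pyruvate and 10% heat-inactivated FCS, and used after 2–3 days at about 7.5 × 10^4 cells/well. After a PBS wash, cells were incubated 10 min in PBS with 0.5 mM isobutylmethylxanthine and 10 μM forskolin, with or without compound. The reaction was stopped with ice-cold ethanol, extracted 2 h and lyophilized; cAMP was measured by RIA.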

[5] = target: 5-hydroxytryptamine receptor 4 (Rattus norvegicus, UniProt Q62758); assay: Displacement of [3H]GR113808 from 5HT4 receptor in Sprague-Dawley albinus rat striatal membranes after 30 mins by scintillation counting; assay type: cell membranes, Membrane
5-hydroxytryptamine receptor 4, sequence (Q62758 whole entry): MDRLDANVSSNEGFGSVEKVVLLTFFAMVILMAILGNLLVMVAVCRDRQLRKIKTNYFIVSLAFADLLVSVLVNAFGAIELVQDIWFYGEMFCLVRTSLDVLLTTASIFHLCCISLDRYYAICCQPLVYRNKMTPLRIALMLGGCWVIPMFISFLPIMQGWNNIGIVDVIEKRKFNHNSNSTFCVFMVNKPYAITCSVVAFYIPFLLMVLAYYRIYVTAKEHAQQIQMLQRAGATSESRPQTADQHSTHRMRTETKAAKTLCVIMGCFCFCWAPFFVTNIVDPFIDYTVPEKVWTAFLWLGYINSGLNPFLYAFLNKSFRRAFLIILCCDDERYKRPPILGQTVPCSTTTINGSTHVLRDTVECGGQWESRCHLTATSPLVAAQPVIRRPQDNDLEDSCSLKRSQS

D(2) dopamine receptor = D(2) dopamine receptor (Rattus norvegicus, UniProt P61169); assay: Displacement of [3H]spiperone from dopamine D2 receptor in Sprague-Dawley albinus rat striatal membranes after 15 mins; assay type: cell membranes, Membrane
D(2) dopamine receptor, sequence (P61169 whole entry): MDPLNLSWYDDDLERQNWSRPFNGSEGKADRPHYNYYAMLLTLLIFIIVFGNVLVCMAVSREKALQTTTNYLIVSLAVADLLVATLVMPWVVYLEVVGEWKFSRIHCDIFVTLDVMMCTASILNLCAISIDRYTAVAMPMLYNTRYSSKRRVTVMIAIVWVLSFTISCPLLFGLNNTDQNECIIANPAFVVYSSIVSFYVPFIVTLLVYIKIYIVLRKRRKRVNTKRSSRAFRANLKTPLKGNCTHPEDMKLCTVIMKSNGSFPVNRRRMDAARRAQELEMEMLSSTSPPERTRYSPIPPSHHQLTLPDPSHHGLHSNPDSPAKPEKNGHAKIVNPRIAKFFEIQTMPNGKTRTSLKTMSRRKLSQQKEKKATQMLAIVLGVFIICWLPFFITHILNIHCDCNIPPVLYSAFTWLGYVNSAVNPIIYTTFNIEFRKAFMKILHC

[6] = target: 5-hydroxytryptamine receptor 7 (Rattus norvegicus, UniProt P32305); assay: Displacement of [3H]-5-CT from 5HT7 receptor in Sprague-Dawley albinus rat hyphalamic membranes after 120 mins; assay type: cell membranes, Membrane
5-hydroxytryptamine receptor 7, sequence (P32305 whole entry): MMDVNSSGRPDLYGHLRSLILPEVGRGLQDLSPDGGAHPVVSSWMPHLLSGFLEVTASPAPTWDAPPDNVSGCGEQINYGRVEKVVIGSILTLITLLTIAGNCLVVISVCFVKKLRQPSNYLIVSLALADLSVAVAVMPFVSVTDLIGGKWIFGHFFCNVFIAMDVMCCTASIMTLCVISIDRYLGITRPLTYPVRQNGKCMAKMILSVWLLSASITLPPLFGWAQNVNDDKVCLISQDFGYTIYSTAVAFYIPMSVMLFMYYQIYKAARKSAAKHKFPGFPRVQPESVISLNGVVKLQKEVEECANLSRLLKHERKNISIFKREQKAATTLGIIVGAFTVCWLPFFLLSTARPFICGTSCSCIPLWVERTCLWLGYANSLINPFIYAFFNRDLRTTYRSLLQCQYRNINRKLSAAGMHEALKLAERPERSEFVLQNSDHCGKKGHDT

[7] = target: T4, Adrenergic receptor alpha-1 (Rattus norvegicus, UniProt P15823+P23944+P43140); assay: Displacement of [3H]prazosin from alpha1 adrenoceptor in Sprague-Dawley albinus rat cerebral cortex membranes after 30 mins; assay type: cell membranes, Membrane
T4 sequence (P15823 whole entry): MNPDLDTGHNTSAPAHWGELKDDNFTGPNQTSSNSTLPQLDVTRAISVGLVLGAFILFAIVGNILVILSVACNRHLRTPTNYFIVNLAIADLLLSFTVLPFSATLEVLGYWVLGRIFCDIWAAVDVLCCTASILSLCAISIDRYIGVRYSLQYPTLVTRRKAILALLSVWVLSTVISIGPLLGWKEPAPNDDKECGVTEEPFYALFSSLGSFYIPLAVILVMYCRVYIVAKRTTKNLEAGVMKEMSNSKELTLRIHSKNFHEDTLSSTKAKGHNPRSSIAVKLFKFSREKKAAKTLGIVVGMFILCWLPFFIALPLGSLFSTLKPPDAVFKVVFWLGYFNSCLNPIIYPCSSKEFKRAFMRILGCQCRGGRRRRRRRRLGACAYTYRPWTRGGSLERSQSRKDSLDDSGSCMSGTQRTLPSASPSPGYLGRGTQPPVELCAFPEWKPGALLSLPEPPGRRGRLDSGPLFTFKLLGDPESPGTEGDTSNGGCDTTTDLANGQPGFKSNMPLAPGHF
T4 sequence (P23944 whole entry): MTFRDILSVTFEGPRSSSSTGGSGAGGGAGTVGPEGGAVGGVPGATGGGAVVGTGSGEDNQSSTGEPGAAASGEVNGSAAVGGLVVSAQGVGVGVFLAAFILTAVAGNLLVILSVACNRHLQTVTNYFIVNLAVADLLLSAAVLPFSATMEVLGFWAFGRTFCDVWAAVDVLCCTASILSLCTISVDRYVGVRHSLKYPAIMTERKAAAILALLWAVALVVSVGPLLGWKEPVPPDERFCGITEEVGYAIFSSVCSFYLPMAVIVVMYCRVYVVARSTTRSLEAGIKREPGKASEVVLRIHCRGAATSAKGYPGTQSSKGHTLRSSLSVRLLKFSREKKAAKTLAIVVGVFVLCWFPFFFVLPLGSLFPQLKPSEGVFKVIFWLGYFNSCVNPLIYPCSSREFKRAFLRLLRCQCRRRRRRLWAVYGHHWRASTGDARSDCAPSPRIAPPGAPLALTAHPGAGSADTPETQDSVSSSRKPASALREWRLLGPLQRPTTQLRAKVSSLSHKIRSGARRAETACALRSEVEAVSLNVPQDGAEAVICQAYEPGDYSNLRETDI
T4 sequence (P43140 whole entry): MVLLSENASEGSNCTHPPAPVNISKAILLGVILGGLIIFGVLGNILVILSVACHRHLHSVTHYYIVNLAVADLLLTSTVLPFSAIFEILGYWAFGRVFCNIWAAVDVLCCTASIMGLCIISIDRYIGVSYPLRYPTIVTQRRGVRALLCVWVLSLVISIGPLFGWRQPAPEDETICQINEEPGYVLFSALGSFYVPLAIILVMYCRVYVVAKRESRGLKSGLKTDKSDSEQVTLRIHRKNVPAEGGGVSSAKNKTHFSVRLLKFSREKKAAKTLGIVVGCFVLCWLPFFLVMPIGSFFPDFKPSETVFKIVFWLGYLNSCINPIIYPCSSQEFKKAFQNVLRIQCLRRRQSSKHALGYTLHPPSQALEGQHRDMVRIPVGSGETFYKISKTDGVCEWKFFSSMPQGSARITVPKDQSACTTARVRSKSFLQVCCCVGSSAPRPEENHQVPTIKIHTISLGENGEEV
Procedure, shortened: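 Rat cerebral cortex membranes (about 250 μg protein; male Sprague–Dawley, 180–200 g) in 50 mM Tris-HCl with 10 mM MgCl2, pH 7.4. Incubation was 30 min at 25 °C with 0.2 nM [3H]prazosin and six competitor concentrations. Nonspecific binding was set with 10 μM phentolamine.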

[8] = target: T5, 5-hydroxytryptamine receptor 3A (Rattus norvegicus, UniProt P35563); assay: Displacement of [3H]-LY278584 from 5HT3 receptor in Sprague-Dawley albinus rat cerebral cortex membranes after 30 mins; assay type: cell membranes, Membrane
T5 sequence (P35563 whole entry): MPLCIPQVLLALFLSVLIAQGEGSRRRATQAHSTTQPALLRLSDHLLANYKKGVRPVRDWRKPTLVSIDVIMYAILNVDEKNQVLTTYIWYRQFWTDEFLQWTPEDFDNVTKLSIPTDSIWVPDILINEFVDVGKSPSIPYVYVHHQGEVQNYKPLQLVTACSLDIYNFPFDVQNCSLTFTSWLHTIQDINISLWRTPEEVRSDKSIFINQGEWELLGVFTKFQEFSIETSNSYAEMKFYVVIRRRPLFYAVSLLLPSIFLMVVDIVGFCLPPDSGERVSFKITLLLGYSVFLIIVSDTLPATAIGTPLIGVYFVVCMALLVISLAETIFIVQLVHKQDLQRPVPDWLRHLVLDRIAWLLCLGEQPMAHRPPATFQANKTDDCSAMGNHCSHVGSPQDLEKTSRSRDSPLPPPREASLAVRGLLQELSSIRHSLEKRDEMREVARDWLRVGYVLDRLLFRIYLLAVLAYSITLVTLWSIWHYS

[9] = target: T2, 5-hydroxytryptamine receptor 1A (Homo sapiens); assay: Partial agonist activity at human 5HT1A receptor expressed in human HeLa cells assessed as inhibition of forskolin-stimulated cAMP production pretreated 20 mins before forskolin challenge measured after 2 hrs by RIA; assay type: functional, cell-based; procedure, shortened: as §1
[10] = Neuroprotective activity in Wistar rat hippocampi primary neuronal cells assessed as protection against oxygen-glucose deprivation induced cell death at 1 uM after 18 hrs by MTT assay; assay type: functional, Hippocampus, Primary neuron
[11] = Neuroprotective activity in Wistar rat hippocampi primary neuronal cells assessed as protection against serum-deprivation induced cell death at 1 uM after 24 hrs by MTT assay; assay type: functional, Hippocampus, Primary neuron
Procedure, shortened: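 Mixed neuron-glia cultures from E18 Wistar rat hippocampi (Neurobasal plus 10% FCS), used at 11 days in vitro. Medium replaced by saline to withdraw serum; cells held 24 h with compound. Cell survival measured by MTT reduction, expressed as % protection.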

[12] = Neuroprotective activity in Wistar rat hippocampi primary neuronal cells assessed as protection against glutamate-induced cell death at 1 uM treated 30 min before glutamate challenge measured after 22 hrs by MTT assay; assay type: functional, Hippocampus, Primary neuron
Procedure, shortened: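 E18 fetal Wistar rat hippocampal neurons in neuron-enriched culture (Neurobasal, 2% B27, poly-L-lysine), used at 11 days in vitro. Compound added 30 min before 1 mM glutamate, exposure 22 h. Survival by MTT (mitochondrial dehydrogenase) read-out, reported as % protection.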

5-hydroxytryptamine receptor 2A, sequence (P14842 whole entry): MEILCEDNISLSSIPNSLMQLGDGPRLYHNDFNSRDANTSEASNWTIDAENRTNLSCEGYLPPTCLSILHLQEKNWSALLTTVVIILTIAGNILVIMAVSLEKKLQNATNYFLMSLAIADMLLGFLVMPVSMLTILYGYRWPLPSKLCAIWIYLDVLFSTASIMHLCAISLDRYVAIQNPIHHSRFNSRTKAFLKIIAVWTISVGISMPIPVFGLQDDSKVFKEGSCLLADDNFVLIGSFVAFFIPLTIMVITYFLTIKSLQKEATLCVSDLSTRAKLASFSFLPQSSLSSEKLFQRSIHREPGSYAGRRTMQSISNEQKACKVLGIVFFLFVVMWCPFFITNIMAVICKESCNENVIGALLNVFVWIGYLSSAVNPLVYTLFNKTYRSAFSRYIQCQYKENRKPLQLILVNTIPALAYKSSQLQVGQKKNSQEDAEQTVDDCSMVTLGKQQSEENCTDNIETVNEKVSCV

SMILES	Ki [1] [nM]	Emax [3] [%]	Ki [2] [nM]	further results
O=C1C2CCCN2C(=O)N1CCCCCCCCNCC1CCc2ccccc2O1 (configuration not stated)	–	–	87.6	–
O=C1C2CCCN2C(=O)N1CCCCNCc1ccccc1 (configuration not stated)	–	–	> 1000	–
O=C1C2CCCN2C(=O)N1CCCCNCCc1ccccc1 (configuration not stated)	–	–	> 1000	–
O=C1C2CCCN2C(=O)N1CCCCNCCc1ccco1 (configuration not stated)	–	–	> 1000	–
O=C1C2CCCN2C(=O)N1CCCCNCc1ccco1 (configuration not stated)	–	–	> 1000	–
O=C1CSC(=O)N1CCCCCCNCC1CCc2ccccc2O1 (configuration not stated)	> 1000	87	–	EC50 [4]: 19.9 nM
O=C1CSC(=O)N1CCCCCCCCNCC1CCc2ccccc2O1 (configuration not stated)	> 1000	88.6	–	EC50 [4]: 25.9 nM
O=C1C2CCCN2C(=O)N1CCCCNCc1ccccn1 (configuration not stated)	–	–	> 1000	–
O=C1C2CCCN2C(=O)N1CCCCNCCc1cccs1 (configuration not stated)	–	–	> 1000	–
CCCN(CCC)C1CCc2cccc(O)c2C1 (configuration not stated) [8-OH-DPAT]	–	–	–	Activity [10]: 54%; Activity [11]: 44%; Activity [12]: 37%

Second part, led by results:

Ki [1] [nM]	Emax [3] [%]	SMILES	Ki [2] [nM]	further results
> 1000	94.3	O=C1C2CCCN2C(=O)N1CCCNCC1CCc2ccccc2O1 (configuration not stated)	8.2	EC50 [4]: 23.3 nM
> 1000	–	Cl.O=C1C2CCCCN2C(=O)CN1CCCCNCC1CCc2ccccc2O1 (configuration not stated)	34	Ki [5]: > 1000 nM; Ki (D(2) dopamine receptor): > 1000 nM; Ki [6]: > 1000 nM; Ki [7]: 67 nM; Ki [8]: > 1000 nM
> 1000	75.8	O=C1C2CCCN2C(=O)N1CCCCNCc1ccc2ccccc2n1 (configuration not stated)	8.3	Activity [9]: Active
> 1000	89.6	O=C1CSC(=O)N1CCCCNCC1CCc2ccccc2O1 (configuration not stated)	15.1	–
> 1000	94.8	O=C1CSC(=O)N1CCCCCNCC1CCc2ccccc2O1 (configuration not stated)	–	EC50 [4]: 34.2 nM
